Assay outcomes deposited in PubChem BioAssay by several laboratories.
VIM-2 inh = VIM-2 metallo-beta-lactamase inhibitors, primary screen, biochemical, epi-absorbance readout, Pseudomonas aeruginosa enzyme. AID 1527, 2009. inhibition, % at 5.6 µM. hit rate 0.89% among 290,000. purified VIM-2, nitrocefin hydrolysis, epi-absorbance fluorescence;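 active = inhibition above the mean of all tested compounds plus 3 SD, cutoff set per screening run, cut at about 7.5% in these data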;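 note: red hydrolysis product quenches plate fluorescence so inhibitors raise well fluorescence; 0% = enzyme with DMSO and 100% = DMSO without enzyme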
pCIP destab = p/CIP-EGFP fusion destabilizers, primary screen, fluorescence, F442A cells | 16 h | decrease of EGFP signal, % at 10 µM | hit rate 0.01% among 290,000 | AID 1984, 2009;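 active = EGFP signal decrease of at least 30% at 10 µM or well 3 SD below plate mean, unless failing retest; inactive = the rest, including hits failing retest or dose response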
Fh CTSL1 inh = Fasciola hepatica cathepsin L1 inhibitors, primary screen, counter-screen for PFM18AAP inhibitor project, biochemical, QFRET, fluorogenic peptide substrate; recombinant F. hepatica cathepsin L1, Z-Leu-Arg-MCA fluorescence; AID 1906, 2009; inhibition, % at 5.96 µM; hit rate 0.49% among 300,000;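 active = inhibition above the mean of all tested compounds plus 3 SD, set per screening campaign, cut at about 17% in these data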;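 note: 0% = plate median of test compound wells and 100% = 1 µM Z-Phe-Ala-diazomethylketone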
IMP-1 inhibitor = IMP-1 metallo-beta-lactamase inhibitors, primary screen, biochemical, epi-absorbance readout, Pseudomonas aeruginosa enzyme | hit rate 0.45% among 290,000 | purified IMP-1, nitrocefin hydrolysis, epi-absorbance fluorescence | metallo-beta-lactamase IMP-1 (Pseudomonas aeruginosa) | AID 1556, 2009 | inhibition, % at 5.6 µM;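 active = inhibition above the mean plus 3 SD of all compounds in the same screening run, cut at about 4.5% in these data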;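 note: 0% = IMP-1 with DMSO and 100% = DMSO wells lacking enzyme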
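assay system = purified recombinant IMP-1 metallo-beta-lactamase enzyme | schedule = 15 min preincubation plus 25 min reaction at 25 °C | signal = Epi-absorbance fluorescence, 480 nm excitation, 530 nm emission | read-out basis = percent inhibition from optical density relative to buffer-blank wells | controls = IMP-1 with DMSO as 0%, enzyme-free DMSO as 100%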
T cell HTS = modulators of CD8 T cell-vesicle binding, primary screen, mouse 2C CD8+ T cells, flow cytometry; 2C CD8+ T cell-vesicle binding; hits give low values; hit rate 0.068% among 330,000; response (vesicle binding), % at 7 µM;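 active = response, share of CD8 T cells binding vesicles, and their 90th percentile fluorescence all below set limits, cut at about 80% in these data, passing the limit was not always enough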;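 note: values below 100% mean blocked vesicle binding to the CD8+ T cells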
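Material: 2C TCR transgenic mouse naive CD8+ T cells, MACS-purified. Also added: QL9-charged Drosophila Ld/ICAM-1/B7-1 vesicles. Timing: binding 1.5 h at 37 °C. Measured by: high-throughput flow cytometry with anti-B7-1 and anti-CD8 staining. Read-out: percent CD8+ FL2 mean versus row control. Controls: Unloaded micro-vesicles (low), QL9 vesicles with 0.7% DMSO (high).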
UBC9 SUMO inh = inhibitors of in vitro SUMOylation cascade, primary screen, biochemical, HTRF, uHTS; SUMO-conjugating enzyme UBC9 (Homo sapiens), P63279; HTRF SUMOylation assay, SAE1/SAE2 + UBC9; inhibition, % at 35 µM; hit rate 0.36% among 290,000; AID 2006, 2009; in the data active = inhibition above about 50%, passing the limit was not always enough
Starred values were filed as active, the others as inactive; i = inactive; . = no result shown. This is a sample that favours compounds with a hit; in the whole collection about 1.9% have one here.

SMILES | VIM-2 inh | pCIP destab | Fh CTSL1 inh | IMP-1 inhibitor | T cell HTS | UBC9 SUMO inh
CSc1nc(NCCCO)c2c3c(sc2n1)CN(C)CC3 | 9.4* | -1.7 | 4.4 | -0.5 | 469.2 | 12.9
CC(NC(=O)Cc1ccc(-c2ccccc2)cc1)c1ccccc1 (stereo not given) | 0.1 | -23.8 | 0.3 | 5.0* | 205.0 | 15.1
O=C(Nc1ccc2nsnc2c1)N1CCCCC1 | -2.0 | -10.1 | 1.6 | -1.1 | 337.6 | 51.8
CCC(C)NC(=O)NC(=O)CSc1nnc(-c2ccccc2F)n1C1CC1 (stereo not given) | -1.6 | -2.7 | -4.5 | -3.9 | 317.6 | -2.4
O=C(N[C@@H](Cc1ccccc1)C(=O)CCl)OCc1ccccc1 | . | . | 69.2* | . | 356.6 | .
Cc1nc(-c2ccc(NC(=O)c3ccc(Br)o3)cc2)cs1 | -1.5 | 0.9 | 3.7 | -2.4 | 238.3 | 10.0
Cc1ccc(C(=O)Nc2ccc(N3CCN(S(C)(=O)=O)CC3)cc2)cc1C | -3.1 | -22.8 | 1.1 | -3.8 | 171.3 | 14.3
COc1cc2cc(CCCO)oc(=O)c2cc1OC | . | . | . | . | 169.0 | .
CCn1c(=O)c2sccc2n2c(CCCC(=O)NC3CCN(Cc4ccccc4)CC3)nnc12 | 8.0* | -12.6 | 0.8 | -2.6 | i | 18.0
C#CCOCCOCCOCCNc1nc(N2CCN(C(=O)[C@H](Cc3ccc(O)cc3)n3cc([C@@H](N)CC(C)C)nn3)CC2)nc(N2CCN(C(=O)[C@H](Cc3ccc(O)cc3)n3cc([C@@H](N)CC(C)C)nn3)CC2)n1 | 2.0 | -2.9 | 7.5 | 12.9* | . | -7.4
CC1(OC(=O)C2CCCC2)C(=O)C=C2C=C(c3ccsc3)N(Cc3ccco3)C=C2C1=O (stereo not given) | . | -0.1 | 22.1* | . | 409.9 | 28.1
O=C(COc1coc(CN2CCc3ccccc32)cc1=O)N1CCCCC1 | . | . | 21.5* | . | 305.8 | .
COc1ccc(OC)c(Nc2cc3ccccc3c(=O)[nH]2)c1 | . | . | 69.8* | . | 454.1 | .
COc1cccc(-c2nc(C(=O)NCCCN3CCOCC3)cc3c2[nH]c2ccccc23)c1 | 8.2* | -9.3 | 1.3 | 2.9 | 328.3 | 12.5
O=C(O)c1cccc(N2C(=O)c3cccc4c(Cl)ccc(c34)C2=O)c1 | -0.4 | -4.4 | -1.1 | -3.1 | 136.4 | 18.0
O=C(NN=C1CCN(Cc2ccccc2)CC1)c1cc2ccccc2cc1O | 0.8 | 7.6 | 6.7 | -1.8 | 239.1 | 87.1*
CCOc1ccc(NC(=S)Nc2ccc3nsnc3c2)cc1 | 0.6 | -0.2 | 109.8* | -4.0 | 306.2 | 95.7
CCC(C(=O)OCC(=O)c1c(N)n(CC(C)C)c(=O)n(C)c1=O)c1ccccc1 (stereo not given) | . | . | 0.1 | . | 694.7 | .
COc1ccc(OC)c(N(/C(N)=N/c2nc(C)cc(C)n2)S(=O)(=O)c2ccc(NC(C)=O)cc2)c1 | 1.3 | -13.7 | -2.1 | -0.1 | 404.2 | 0.7
CC(=O)c1ccc(N2CCN(C(=O)[C@H](C)NC(=O)c3ccccc3Cl)CC2)cc1 | -0.6 | 3.9 | 2.8 | -1.4 | 450.0 | 8.7
Cc1ccc(/C=N/N=C2\SCC(=O)N2CC2CC2)cc1 | -2.6 | 3.5 | 1.6 | -0.3 | 940.0 | 3.3
CCOC(=O)Cn1nc(-c2ccccc2)c2ccccc2c1=O | 1.0 | 2.8 | -1.5 | 5.2* | 204.7 | -1.7
O=c1c(-c2ccccc2)coc2c(CN3CCCC3)c(O)ccc12 | -2.7 | -3.1 | 0.1 | -3.7 | 213.6 | 50.3*
CS(=O)(=O)N(CC(=O)Nc1ccccc1Cl)c1ccc(Cl)cc1 | -4.8 | -2.6 | 0.0 | -1.7 | 237.1 | 2.6
Cc1ccc(-n2c(C)cc(/C=N/NC(N)=S)c2C)cc1 | -6.3 | 7.9 | 30.8* | -3.2 | 377.2 | -31.6
SMILES | VIM-2 inh | pCIP destab | Fh CTSL1 inh | IMP-1 inhibitor | T cell HTS | UBC9 SUMO inh
O=C(NCc1ccc(Cl)cc1)c1ccc(CNc2c(N3CCCC3)c(=O)c2=O)cc1 | -1.8 | 2.0 | 4.3 | -2.4 | 0.0* | 1.1
O=c1cc(Nc2cccc(Br)c2)[nH]c(=O)[nH]1 | -3.5 | 0.3 | -8.8 | -2.3 | 228.5 | 24.9
CC(C)(C)NC(=O)CC1C[C@H](C(=O)N2CCCCC2)[C@@]2(CCc3ccccc3)c3[nH]c4ccccc4c3CCN2C1=O (stereo not given in full) | . | . | . | . | 242.8 | .
CCc1nnc(NC(=O)c2cc(-c3ccccn3)nc3ccccc23)s1 | -2.4 | 13.2 | -4.5 | -2.1 | 352.9 | 13.7
CN(CC(=O)Nc1ccccc1C(F)(F)F)C(=O)C1CCN(S(=O)(=O)c2ccc3c(c2)OCCO3)CC1 | . | . | 0.4 | . | 378.3 | .
Oc1ccc(NCc2ccc(OCc3ccccc3)cc2)cc1 | -0.7 | -9.0 | . | -1.3 | 139.2 | 62.2
Cc1sc2c(=O)n3c(nc2c1C(=O)NC1CCCCC1)CCCCC3 | -1.0 | -10.6 | 1.3 | -0.6 | 385.8 | 17.6
CCNCCNC(=O)c1c(O)c2cccc3c2n(c1=O)CCC3 | 8.5* | 6.6 | 4.3 | -1.9 | 238.5 | 0.2
COCCNC(=O)c1cc2c3ccccc3n(C)c2s1 | -1.1 | 3.5 | -1.6 | -0.6 | 247.4 | -0.5
O=C(Nc1nc(-c2ccco2)c(-c2ccco2)s1)C1CCC1 | -2.7 | -53.5 | 0.3 | -2.5 | 310.5 | 60.6*
O=C(Nc1ccc(Cl)cc1)c1cccnc1N1CCCCC1 | -0.3 | -11.3 | 4.1 | 20.3* | 249.9 | 4.8
C[C@@]12C(=O)N(Cc3ccc(F)cc3)CC(=O)N1[C@H]1c3cc(Cl)ccc3OC[C@@H]1[C@@H]2c1ccccc1 | . | . | . | . | 510.5 | .
Cn1c(C(=O)Nc2ccc3c(c2)OCCO3)cc2c(=O)n(C)c3ccccc3c21 | -1.9 | 4.8 | 5.0 | -4.7 | 92.0 | -18.1
C#CCOCCOCCOCCNc1nc(N2CCN(C(=O)[C@H](CCC(=O)O)n3cc(C(N)CC(C)C)nn3)CC2)nc(N2CCN(C(=O)[C@H](Cc3ccc(O)cc3)n3cc(C(N)CC(C)C)nn3)CC2)n1 (stereo not given in full) | -1.5 | -13.6 | 0.3 | -2.8 | 358.8 | 2.2
Cc1ccc(C=Nc2cccnc2N)cc1 | 0.8 | -11.2 | 0.7 | 4.8* | 545.1 | 1.3
NC(=O)C1CCN(C(=O)Cc2ccc(-c3ccccc3)cc2)CC1 | -0.8 | -8.4 | 0.5 | 9.7* | 161.1 | 20.6
CCCCC/C=C\C/C=C\C/C=C\C/C=C\CCCC(=O)O | . | . | 22.2* | . | 621.8 | .
Cc1cc(=O)n2[nH]c(-c3ccsc3-n3c(C)ccc3C)cc2n1 | 1.1 | -10.1 | -3.1 | 1.0 | 155.1 | 64.8*
Fc1cccc(CSc2nnc3c(n2)[nH]c2ccccc23)c1 | -1.0 | -2.4 | -3.4 | -0.9 | 243.2 | 18.4
Cn1c(=O)cc2c3c(c(N4CCCCC4)ccc31)C(=O)c1ccccc1-2 | 10.4* | -21.0 | -1.4 | 1.3 | 61.2 | 10.9
Cc1cccc(OCc2nnc(SCC(=O)O)n2Cc2ccccc2)c1 | -3.3 | 10.1 | -1.9 | -3.3 | 170.5 | 14.9
O=c1[nH]c(Nc2ccccc2)cc2cc(Br)ccc12 | . | . | 61.0* | . | 665.9 | .
